ChEMBL document CHEMBL3864184, “Optimization of Highly Kinase Selective Bis-anilino Pyrimidine PAK1 Inhibitors” (ACS Med Chem Lett, 2016)

How the values were obtained:
[1] = Distribution coefficient, logD of the compound; format: physicochemical; conditions: octanol/water
[2] = Intrinsic clearance in rat hepatocytes assessed per million cells; format: ADME, cell-based, Hepatocyte; conditions: read-out: CLH
Mus musculus = test: Acute toxicity in mouse at 100 mg/kg, po; format: organism-based; conditions: in vivo
How it was run: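 Observed for visible signs of toxicity during a mouse pharmacokinetic study after an oral 100 mg/Kg dose. This was not a maximum tolerated dose study.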

[3] = Cmax in mouse at 100 mg/kg, po; format: ADME, organism-based; design: dose 100 mg/kg, route oral; conditions: in vivo
[4] = Volume of distribution at steady state in mouse at 0.5 mg/kg, iv or 100 mg/kg, po; format: ADME, organism-based; conditions: in vivo, read-out: Vdss
[5] = Half life in mouse at 0.5 mg/kg, iv; format: ADME, organism-based; conditions: in vivo
[6] = Unbound fraction in mouse plasma at 0.5 mg/kg, iv or 100 mg/kg, po; format: ADME, organism-based
[7] = Clearance in mouse at 0.5 mg/kg, iv; format: ADME, organism-based; conditions: in vivo

| Structure (SMILES) | logD [1] | also measured |
| --- | --- | --- |
| CN(c1cc(CO)ccc1Cl)c1nc(Nc2cc(N3CCOCC3)cc(S(C)(=O)=O)c2)ncc1F | 3.7 |  |
| CCS(=O)(=O)c1cc(Nc2ncc(F)c(N(C)c3cc(CO)ccc3C)n2)ccc1N1CCN(C)CC1 | 3 |  |
| Cc1ccc(N(C)c2nc(Nc3cc(N4CCOCC4)cc(S(C)(=O)=O)c3)ncc2F)cc1CO | 3.3 |  |
| CCS(=O)(=O)c1cc(Nc2ncc(F)c(N(C)c3cc(CO)c(C)cc3C)n2)ccc1N1C[C@@H]2C[C@H]1CN2C | 2.5 | hepatocyte CLint [2]: 11 µL/min/1e6 cells; Activity (Mus musculus): Non-Toxic; Cmax [3]: 7.7 µM; Vd [4]: 1.4 L/kg; half-life [5]: 1 h; fraction unbound [6]: 0.029; clearance [7]: 22 mL/min/kg |
| Cc1ccc(CO)cc1N(C)c1nc(Nc2cc(N3CCOCC3)cc(S(C)(=O)=O)c2)ncc1F | 3.3 |  |
| CCS(=O)(=O)c1cc(Nc2ncc(F)c(N(C)c3cc(CO)c(C)cc3C)n2)cc(N2CCOCC2)c1 | 3.8 |  |
| CCn1c(=O)c(-c2ccc(-c3cncs3)cc2Cl)cc2cnc(Nc3ccc(N4CCN(C)CC4)cc3)nc21 | > 4 |  |
| CCS(=O)(=O)c1cc(Nc2ncc(F)c(N(Cc3ccccc3)c3cc(CO)ccc3C)n2)ccc1N1CCN(C)CC1 | 2.8 |  |
| CCS(=O)(=O)c1cc(Nc2ncc(F)c(N(Cc3ccccc3F)c3cc(CO)ccc3C)n2)ccc1N1CCN(C)CC1 | 3.3 |  |
